Data reported in ChEMBL document CHEMBL4680165, “β-Lactams with antiproliferative and antiapoptotic activity in breast and chemoresistant colon cancer cells” (Eur J Med Chem, 2020).

Experiments:
MCF7 [1] = assay: Cell cycle arrest in human MCF7 cells assessed as accumulation at G2/M phase at 1 uM measured after 24 hrs by PI staining based flow cytometry analysis (reference value: 24 %); format: functional
Outline: (§1)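 Cells (1 × 10^5/well) were treated at 1 µM for 24, 48 and 72 h; vehicle was 0.1% v/v ethanol. Cells were trypsinised, fixed in ice-cold 70% ethanol overnight at −20 °C, then stained with PI (50 µg/mL) plus DNase-free RNase A (50 µg/mL) at 37 °C for 30 min. DNA content of 10,000 cells per group was read by flow cytometry at 488 nm.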

MCF7 [2] = assay: Induction of apoptosis in human MCF7 cells assessed as downregulation of Bcl-2 expression level measured after 48 hrs by Western blot analysis; format: functional, cell-based; conditions: dose 0.05-0.5 µM
Outline: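 MCF-7 cells (1 × 10^5 per flask) were treated at 0.05, 0.1 and 0.5 µM for 48 and 72 h; vehicle was 0.1% v/v ethanol. Lysis was in RIPA buffer with protease and phosphatase inhibitors. Equal protein (BCA) was run on 12% SDS-PAGE and blotted for Mcl-1, Bcl-2 and survivin, with GAPDH as loading control and ECL detection. Three independent experiments.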

[3] = target: UDP-glucuronosyltransferases (UGTs) (Homo sapiens, UniProt O60656+O75310+O75795+P06133+P0DTE4+P0DTE5+P16662+P19224+P22309+P22310+P35503+P35504+P36537+P54855+Q6UWM9+Q9BY64+Q9HAW7+Q9HAW8+Q9HAW9); assay: Metabolic stability in human liver microsomes assessed as UGT-mediated N-glucuronidation by measuring intrinsic clearance at 3 uM measured up to 45 mins by LC-MS/MS analysis; format: ADME; conditions: liver microsomes, read-out: CLH
Outline: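 Pooled human liver microsomes (0.5 mg/mL protein final) with alamethicin (25 µg/mg) in 0.1 M phosphate pH 7.4, compound 3 µM final (0.25% DMSO), preincubated 37 °C. Reaction started with UDPGA (1 mM final). Sampled at 0, 5, 15, 30, 45 min into methanol, analysed by LC-MS/MS. Minus-UDPGA control run 45 min. Single incubations; t½ and CLint taken from the elimination rate constant.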

MCF7 [4] = assay: Cell cycle arrest in human MCF7 cells assessed as accumulation at G2/M phase at 1 uM measured after 48 hrs by PI staining based flow cytometry analysis (reference value: 24 %); format: functional; outline: as §1

COc1ccc([C@H]2[C@H](O)C(=O)N2c2cc(OC)c(OC)c(OC)c2)cc1F
Activity (MCF7 [1]): 66%
Activity (MCF7 [2]): Dose-dependent effect
microsomal CLint at 3 µM [3]: 14.2 µL/min/mg
Activity (MCF7 [4]): 75%
